Inconclusive results are not listed.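 How the source made its calls, unless noted: active means viability increase at or above a cutoff of the median across tested compounds plus 3 SD (cut at about 8.5% in these data, passing the limit was not always enough); inconclusive means some gains above the cutoff, reason not given; inactive means the rest.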
Columns and labels:
[1] = S. cerevisiae growth inhibition in permissive medium (OD615), pilot counter-assay for S. cerevisiae lifespan shortening project, permissive growth control (AID 705;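 active means growth inhibition above 25% in both replicates, a cutoff set 3 SD above the mean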); conditions: OD615, 24 h, at 10 µM, active compounds read high
Procedure, shortened: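 System: engineered DeaD yeast; Medium: permissive raffinose/galactose medium; Compound dosing: 10 µM single dose, 0.25% DMSO; Incubation: 4 h cell pre-growth, 24 h exposure at 30 °C; Technique: OD at 615 nm; Evaluation: growth inhibition from lowered OD615 after 24 h.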

[2] = S. cerevisiae growth inhibition in restrictive medium, OD615, pilot screen, restrictive growth control, yeast lifespan reduction project (AID 706;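 active means growth inhibition above a set limit, 3 SD over mean compound inhibition, in both replicates, cut at about 43% in these data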;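 further: modified DeaD lifespan yeast strain shifted to restrictive glucose medium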); conditions: OD615, 48 h, at 10 µM, active compounds read high
Procedure, shortened: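 Material: modified S. cerevisiae; buffer or medium: CSMM-D glucose medium; doses: one concentration, 10 µM final, 0.25% DMSO; incubation: 48 h compound exposure at 30 °C; detection: optical density at 615 nm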

[3] = doxorubicin toxicity protection in MRP-1 cells – H69AR cells, CellTiter-Glo, duplicate, MRP-1 activator project, pilot screen (AID 807); conditions: H69AR viability with doxorubicin, CellTiter-Glo luminescence; at 10 µM; active compounds read high;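 further: compound pretreatment 18-22 h then 72 h combined with doxorubicin; 0% = doxorubicin alone and 100% = vehicle without doxorubicin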
[4] = viability of HCT116 without oncogenic beta-catenin – human colon tumor cells, pilot screen (AID 823;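 active means cell viability at or below a set limit in both duplicate runs, the limit being the all-compound median minus 4 SD, cut at about 23% in these data, passing the limit was not always enough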;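 further: 0% = wells killed by 20 µM Hyamine and 100% = untreated DMSO cell wells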); conditions: HCT116 beta-catenin knockout viability, CellTiter-Glo, 60 h; at 10 µM; active compounds read low
[5] = viability of PTEN-null HCT116 cells – cell-based, HCT116 clonal line, CellTiter-Glo, pilot screen (AID 824;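 active means viability at or below 27.92% in each of two runs, the all-compound median minus 4 SD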;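 further: 0% = 20 µM Hyamine control and 100% = vehicle cell control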); conditions: HCT116 PTEN-deleted viability, 60 h, at 10 µM, active compounds read low
[6] = RAM pathway blockade in budding yeast – dse1pr::URA3 reporter, 5-FOA selection, pilot screen (AID 869;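 active means inhibition over a set limit, the all-compound mean plus 3 SD, in both replicate runs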;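 further: 0% = DMSO wells with no growth and 100% = 10 µM 1-NA-PP1 with full growth; RAM network block rescues cells from 5-FOA so hits raise OD615 growth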); conditions: S. cerevisiae dse1pr::URA3 5-FOA growth, OD615, 2 d; at 10 µM; active compounds read high; strain carries analog-sensitive mutant Cbk1 kinase
[7] = RAM signaling pathway blockade in yeast – S. cerevisiae, Pdr1DBD-CYC8 efflux-inhibited sensitized strain, primary screen (AID 1298;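 active means RAM network inhibition above 8.4% in each of two replicates, 3 SD over the compound average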;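 further: 0% = DMSO untreated cells without growth and 100% = 10 µM 1-NA-PP1 full growth; higher means more yeast growth rescued from 5-FOA killing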); conditions: S. cerevisiae cbk1-as DSE1-URA3 strain, 5-FOA growth OD615, 2 d; at 50 µM; active compounds read high

Cn1c(SCC(=O)N2CCCCC2)nc2c([nH]c3ccccc32)c1=O
inactive: growth inhibition [1] -3.83% | growth inhibition [2] -3.68% | viability increase [3] -6.06% | viability [4] 61.4% | viability [5] 44% | inhibition [6] 2.85% | RAM network inhibition [7] 4.75%

CC(C)C(=O)N1CCN(c2ccccc2N)CC1
inactive: growth inhibition [1] -9.49% | growth inhibition [2] -20.2% | viability increase [3] -1.42% | viability [4] 102% | viability [5] 95.8% | inhibition [6] 1.55% | RAM network inhibition [7] 1.34%

Cc1cc(C)c2c(=O)[nH]c(SCC(=O)N3CCCCC3)nc2n1
inactive: growth inhibition [1] -12.1% | growth inhibition [2] -6.02% | viability increase [3] -0.84% | viability [4] 93.1% | viability [5] 101% | inhibition [6] 0.535% | RAM network inhibition [7] 2.3%

CC(C)N1CCc2c(sc(NC(=O)c3ccc(S(=O)(=O)N4CCOCC4)cc3)c2C(N)=O)C1
inactive: growth inhibition [1] -2.23% | growth inhibition [2] -11.5% | viability increase [3] -3.25% | viability [4] 92.6% | viability [5] 88.7% | inhibition [6] 2.21% | RAM network inhibition [7] 1.28%

CCC(NC(=O)c1ccccc1NC(=O)c1ccco1)C(=O)O (stereo not drawn)
inactive: growth inhibition [1] -0.94% | growth inhibition [2] -12.6% | viability increase [3] -4.34% | viability [4] 109% | viability [5] 95.7% | inhibition [6] 0.27% | RAM network inhibition [7] 0.73%

O=C(O)c1ccc(-n2cccc2)cc1O
inactive: growth inhibition [1] -2.21% | growth inhibition [2] -13.1% | viability increase [3] -1.52% | viability [4] 96.8% | viability [5] 101% | inhibition [6] 0.285% | RAM network inhibition [7] -0.83%

N#Cc1nc(-c2ccccc2F)oc1NC1CCCCC1
inactive: growth inhibition [1] -18.3% | growth inhibition [2] -17.6% | viability increase [3] -2.53% | viability [4] 87.7% | viability [5] 87.6% | inhibition [6] 0.64% | RAM network inhibition [7] 6%

CC(=O)CC(=O)Nc1cccc2c1CCCC2
inactive: growth inhibition [1] -1.4% | growth inhibition [2] -1.66% | viability increase [3] -1.76% | viability [4] 92.6% | viability [5] 91.5% | inhibition [6] -0.665% | RAM network inhibition [7] 1.72%

CC(C)CCN(C)C1CCN(C(=O)Nc2c(F)cccc2F)CC1
inactive: growth inhibition [1] 0.53% | growth inhibition [2] -12.6% | viability increase [3] -3.34% | viability [4] 90.6% | viability [5] 91.7% | inhibition [6] 1.56% | RAM network inhibition [7] 0.26%

Cn1cnc2c1c(=O)n(Cc1ccccc1)c(=O)n2C
inactive: growth inhibition [1] -14.8% | growth inhibition [2] -14.2% | viability increase [3] -1.66% | viability [4] 106% | viability [5] 97% | inhibition [6] 3.59% | RAM network inhibition [7] 0.42%

O=S(=O)(NCC(c1cccnc1)N1CCN(c2ccc(F)cc2)CC1)c1ccc(F)cc1 (stereo not drawn)
inactive: growth inhibition [1] -0.55% | growth inhibition [2] -0.65% | viability increase [3] -2.52% | viability [4] 87.4% | viability [5] 84.5% | inhibition [6] 4.02% | RAM network inhibition [7] 4.9%

c1ccc(CNc2nc3ccccc3n3cnnc23)nc1
inactive: growth inhibition [1] -13.7% | growth inhibition [2] -8.93% | viability increase [3] -1.36% | viability [4] 105% | viability [5] 88.5% | inhibition [6] -0.44% | RAM network inhibition [7] 3.37%

O=C(Nc1ccc(Oc2ccc(NC(=O)C3CCCO3)cc2)cc1)C1CCCO1 (stereo not drawn)
inactive: growth inhibition [1] -2.75% | growth inhibition [2] -11% | viability increase [3] -5.07% | viability [4] 85.7% | viability [5] 96.7% | inhibition [6] 3.62% | RAM network inhibition [7] -0.11%

O=C1NCCCC1C(=O)N1CCN(C(c2ccccc2)c2ccccc2)CC1 (stereo not drawn)
inactive: growth inhibition [1] 6.11% | growth inhibition [2] 11.2% | viability increase [3] 1% | viability [4] 98.5% | viability [5] 94.3% | inhibition [6] 0.65% | RAM network inhibition [7] 7.67%

COc1ccc(Cl)cc1N(CC(=O)Nc1ccc2c(c1)OCO2)S(C)(=O)=O
inactive: growth inhibition [1] -15.1% | growth inhibition [2] -11.7% | viability increase [3] -3.17% | viability [4] 92.6% | viability [5] 89.4% | inhibition [6] 0.79% | RAM network inhibition [7] 2.18%

CCCn1c(C(O)c2ccc(OCC)cc2)nc2ccccc21 (stereo not drawn)
inactive: growth inhibition [1] -8.12% | growth inhibition [2] -1.57% | viability increase [3] -3.93% | viability [4] 94.9% | viability [5] 82.3% | inhibition [6] 1.36% | RAM network inhibition [7] -1.01%

COc1cccc(NC(=O)CSc2nnc(Cn3c(=O)sc4ccccc43)n2C)c1
inactive: growth inhibition [1] 1.18% | growth inhibition [2] 18.9% | viability increase [3] -2.91% | viability [4] 102% | viability [5] 104% | inhibition [6] 2.37% | RAM network inhibition [7] 4.95%

COc1ccc(N(CC(=O)Nc2cc(OC)ccc2OC)S(=O)(=O)c2c(C)nn(C)c2C)cc1
inactive: growth inhibition [1] -7.47% | growth inhibition [2] -15.8% | viability increase [3] -4.82% | viability [4] 95.6% | viability [5] 81% | inhibition [6] 1.36% | RAM network inhibition [7] 0.21%

CC(=O)c1ccc(C(=O)Nc2ccc(N3CCOCC3)cc2)cc1
inactive: growth inhibition [1] -0.45% | growth inhibition [2] 2.98% | viability increase [3] 3.45% | viability [4] 98.5% | viability [5] 99.6% | inhibition [6] 0.45% | RAM network inhibition [7] 2.61%

O=C(Cn1cc2c(n1)CCCC2)NCc1cccnc1
inactive: growth inhibition [1] -1.72% | growth inhibition [2] -0.58% | viability increase [3] -0.86% | viability [4] 102% | viability [5] 101% | inhibition [6] 3.13% | RAM network inhibition [7] 3.68%

COc1ccc(C(=O)N2CCN(c3ccc(C)c(C)c3)CC2)cc1OC
inactive: growth inhibition [1] -6.27% | growth inhibition [2] -4.04% | viability increase [3] -0.89% | viability [4] 99.5% | viability [5] 92% | inhibition [6] 0.21% | RAM network inhibition [7] 2.55%

O=C(NCc1ccc(F)cc1)c1cnc2n(c1=O)CCS2
inactive: growth inhibition [1] -2.45% | growth inhibition [2] -2.23% | viability increase [3] 2.85% | viability [4] 101% | viability [5] 102% | inhibition [6] 0.54% | RAM network inhibition [7] -0.84%

Cc1ccccc1NC(=O)CSc1[nH]c(=O)cc(C)c1C#N
inactive: growth inhibition [1] -1.3% | growth inhibition [2] 11.7% | viability increase [3] -0.42% | viability [4] 108% | viability [5] 101% | inhibition [6] 2.41% | RAM network inhibition [7] 1.7%

COc1ccc(NC(=O)CN(c2cc(C)cc(C)c2)S(=O)(=O)c2c(C)n[nH]c2C)cc1
inactive: growth inhibition [1] -9.19% | growth inhibition [2] -1.92% | viability increase [3] -2.97% | viability [4] 102% | viability [5] 94.6% | inhibition [6] 0.955% | RAM network inhibition [7] 5.46%
